Screening data (PubChem)
Most compounds without a hit are left out; they make up all but 3.4% or so of the library.
TAAR1 ag: human TAAR1 agonism | CHO RD-HGA16 TAAR1, Fluo-8 calcium fluorescence; vehicle wells 0%, saturating PEA agonist 100% | hit rate 0.99% among 360,000 | activation, % at 3 µM | Q96RJ0;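 active = activation above the mean activation of all test compounds in the run plus 3 SD, cut at about 38% in these data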
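Signal – calcium-sensitive Fluo-8 signal, excitation 470-495, emission 515-575 nm · System – RD-HGA16 (CHO) cells co-expressing Gα16 and hTAAR1 · Incubation – 17-24 h seeding, 75 min 37 °C dye, 30 min RT · Compound dosing – 3 µM single concentration · Repeats – no replicates (n 1)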
TRPN1 ag: activates the zebrafish TRPN1 channel | HEK293 zebrafish TRPN1-YFP, Fluo-8 calcium fluorescence; 100% = response to 87 µM carbachol | activation, % at 3 µM | AID 1424 | hit rate 0.18% among 220,000;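 active = activation above its plate's cutoff, the mean activation of test wells on that plate plus 3 SD, cut at about 19% in these data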;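 note: 0% = DMSO alone and 100% = 87 µM carbachol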
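Assay system: Zebrafish TRPN1-YFP in HEK293 cells | Incubation: Dye loading 1 h at 37 °C, then 30 min room temperature | Measured by: Kinetic Fluo-8 fluorescence, ex 470-495, em 515-575 nm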
LANA-H2A inh: blocks KSHV LANA binding to histone H2A/H2B | cell-free LANA-H2A/H2B peptide, fluorescence polarization | inhibition, % (no concentration beside the values) | hit rate 0.6% among 320,000; in the data active = inhibition mostly above about 10%, no sharp cut-off; inactive = mostly below about 6.7%
TRPML3 agonist: human mucolipin-3 channel agonism; Q8TDD5; HEK293 TRPML3-YFP, Fluo-8 calcium fluorescence; 100% = the carbachol control signal; activation, % at 3 µM; hit rate 0.29% among 220,000; AID 1448;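 active = activation above its plate's cutoff, the mean activation of the plate's test wells plus 3 SD, cut at about 12% in these data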;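 note: 0% = DMSO only wells and 100% = carbachol wells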
Target sequence (Q8TDD5 whole entry, looked up): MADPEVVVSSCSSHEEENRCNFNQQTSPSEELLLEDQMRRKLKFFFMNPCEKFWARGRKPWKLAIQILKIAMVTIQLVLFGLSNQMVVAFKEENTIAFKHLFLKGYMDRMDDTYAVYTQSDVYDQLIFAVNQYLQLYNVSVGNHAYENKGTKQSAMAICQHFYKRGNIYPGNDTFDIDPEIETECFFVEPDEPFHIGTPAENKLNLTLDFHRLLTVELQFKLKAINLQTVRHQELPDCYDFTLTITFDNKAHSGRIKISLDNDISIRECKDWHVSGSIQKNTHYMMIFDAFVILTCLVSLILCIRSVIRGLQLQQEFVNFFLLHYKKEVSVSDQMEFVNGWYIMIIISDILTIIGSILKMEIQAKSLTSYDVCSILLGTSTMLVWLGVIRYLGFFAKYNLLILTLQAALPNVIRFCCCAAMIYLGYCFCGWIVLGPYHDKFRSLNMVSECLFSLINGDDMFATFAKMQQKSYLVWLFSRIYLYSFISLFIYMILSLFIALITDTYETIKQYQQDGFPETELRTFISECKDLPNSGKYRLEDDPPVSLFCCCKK
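Test system: HEK293 cells stably carrying human TRPML3-YFP; Doses: single dose, 3 µM final nominal compound, 0.3% DMSO final; Schedule: dye loading 1 h 37 °C then 30 min ambient, 125 s read; Technique: Fluo-8 calcium fluorescence; Benchmarks: high control carbachol 87 µM, low control DMSO.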
GPR7 antagonist: blocks human GPR7 receptor signaling. GPR7-expressing cells, fluorescence antagonist assay. inhibition, % at 4.4 µM. hit rate 1.1% among 290,000; in the data active = inhibition above about 16%, passing the limit was not always enough;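 note: cells stimulated with the agonist NPW; 0% = agonist with vehicle and 100% = vehicle without agonist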
TAAR1 antagonist: antagonists of human TAAR1; CHO RD-HGA16 TAAR1, Fluo-8 calcium fluorescence, antagonist; hit rate 1.5% among 360,000; inhibition, % at 3 µM;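 active = inhibition above a per-plate cutoff, the mean inhibition of test compounds on that plate plus 3 SD, cut at about 49% in these data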;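 note: 0% = DMSO plus EC80 beta-PEA response and 100% = DMSO alone without agonist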
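Test system: RD-HGA16 CHO cells with stable hTAAR1 and Gα16 / Probe or stimulus: EC80 β-phenethylamine stimulus / Times: seeding 17-24 h prior, 75-min 37 °C, 30-min RT dye loading / Detection: Fluo-8 calcium-sensitive fluorescence / Read-out basis: % inhibition scaled between DMSO and EC80 PEA controls / Repeats: singlicate, one well per test compound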
GPR7 antag cf: confirmation of human GPR7 antagonists; shares compounds with GPR7 antagonist; GPR7-expressing cells, calcium fluorescence antagonist mode; inhibition, % at 4.4 µM; hit rate 52% among 2,400; AID 1952; in the data active = inhibition above about 24%;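 note: stimulated with the GPR7 agonist NPW; 0% = agonist plus vehicle and 100% = vehicle alone without agonist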
MCHR1 antagonist: MCHR1 (human) antagonism in GPR7 counter-screen. shares compounds with GPR7 antagonist. MCHR1-expressing cells, fluorescence antagonist assay. inhibition, % at 4.4 µM. hit rate 62% among 2,400. AID 2148; in the data active = inhibition above about 22%;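 note: 0% = vehicle with agonist and 100% = vehicle without agonist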
The depositor's hits bear a star; x = not tested or not shown; ! = not active in a repeat.

SMILES	TAAR1 ag	TRPN1 ag	LANA-H2A inh	TRPML3 agonist	GPR7 antagonist	TAAR1 antagonist	GPR7 antag cf	MCHR1 antagonist
CN(CC(=O)NCc1ccco1)S(=O)(=O)c1ccc(F)cc1	0	x	0	x	-10	-4	x	x
O=C1N(c2ccccc2)C[C@@H]2C[C@@H](c3cc4ccccc4o3)N3CCC[C@@]123	1	-1	x	1	25*	-10	23	15
O=C(Nc1ccccc1N1CCN(C(=O)c2ccccc2)CC1)c1ccc([N+](=O)[O-])o1	12	x	x	x	37*	55*	33*	35*
O=[N+]([O-])c1c(Nc2cccc(O)c2)cc(Cl)c2nonc12	-3	x	5	x	35*	-3	81*	101*
CC(C)Cc1ccc(C(C)C(N)=NCCc2ccccc2)cc1 (stereo not given)	19	x	-3	x	52*	-9	39*	54*
CC(Sc1nnc2ccccn12)C(=O)Nc1ccc(Cl)cn1 (stereo not given)	3	0	-4	0	5	11	x	x
CC(C)C[C@H](NC(=O)c1ccc(Cl)cc1Cl)C(=O)N1CCC[C@H]1C(=O)NCc1ccccc1	-2	x	x	x	x	-19	x	x
Cc1ncoc1C(=O)N1CCCC(N2CCN(c3cccc(C(F)(F)F)c3)CC2)C1 (stereo not given)	-1	x	1	x	-5	-23	x	x
COC(=O)Nc1ccc(SCC(=O)c2cccc([N+](=O)[O-])c2)cc1	1	x	1	x	23*	28	20	60*
COc1ccccc1CNCC(O)(c1ccc(F)cc1)c1ccc(F)cc1	3	x	3	x	40*	8	41*	36*
O=C(c1nnsc1S(=O)c1ccc(Cl)cc1)N1CCOCC1 (stereo not given)	15	0	x	2	25*	24	37*	92*
CCCCCOc1ccc(/C(C)=N/NC2=NCCN2)cc1	18	x	-10	x	-4	-11	x	x
O=C(c1ccc(N2CCN(C(=O)c3ccccc3Br)CC2)cc1)c1cccc(F)c1	8	x	8	x	28*	45	4	69*
COc1ccccc1CNS(=O)(=O)c1c(C)cc(C)cc1C	0	x	x	x	x	6	x	x
CC(=O)c1cccc(NC(=O)CSc2nnc(C(C)N(C)C)n2-c2ccc(F)cc2)c1 (stereo not given)	-4	x	-3	x	35*	4	10	-4
COc1ccc(OCC2CN(Cc3ccccc3)S(=O)(=O)CCO2)cc1 (stereo not given)	0	x	x	x	x	18	x	x
CN(C)S(=O)(=O)c1cccc(NC(=O)COc2ccc(C(=O)c3ccccc3)cc2)c1	6	x	4	x	32*	51*	33*	60*
C[C@@H]1CNC(=O)c2c(C(=O)NC3CCN(C(=O)OC(C)(C)C)CC3)ncn21	0	x	x	x	x	-18	x	x
COc1cc(OC)cc(C(=O)Nc2cccc(NC(C)=O)c2)c1	3	1	-2	0	2	0	x	x
O=C(O)c1ccc(NCc2ccncc2)cc1	9	-1	-1	0	10	-1	x	x
CC(NCCC(Cc1ccccc1)c1ccco1)c1ccccc1 (stereo not given)	3	-1	5	1	24*	-7	41*	50*
Cc1ccccc1C(=O)N1CCN=C1SCc1ccc([N+](=O)[O-])cc1	11	2	x	2	41*	1	26*	29*
Fc1ccc(CNCCC(Cc2ccccc2)c2ccco2)cc1 (stereo not given)	11	-1	4	1	29*	-9	44*	40*
CCOC(=O)CNC(c1ccccc1)c1cc(Br)ccc1NC(C)=O (stereo not given)	14	1	0	0	36*	6	30*	12
O=C(CSc1nc(=O)n2ccccc2n1)NC1CCCCC1	2	x	8	x	x	-7	x	x
SMILES	TAAR1 ag	TRPN1 ag	LANA-H2A inh	TRPML3 agonist	GPR7 antagonist	TAAR1 antagonist	GPR7 antag cf	MCHR1 antagonist
CC(C)N(c1ccccc1)c1ccc(NC(=O)COC(=O)CCN2C(=O)c3cccc([N+](=O)[O-])c3C2=O)cc1	1	-1	5	0	29*	12	74*	60*
CN(C)CCCN1c2ccccc2Sc2ccc(Cl)cc21	17	1	2.8*!	1	35*!	4	46*	57*
CCCC(C)(C)C(=O)N1CCC1(C)C(=O)NS(=O)(=O)c1ccc(Br)cc1 (stereo not given)	1	x	x	x	x	-18	x	x
COc1cccc(NC(=O)Nc2nc(SC(C)(C)C)ns2)c1	19	x	-4	x	29*	59*	60*	72*
CCCCN(C)C(=O)c1nc2ccccn2c1CN1CCN(C/C=C/c2ccccc2)CC1	3	-2	-1	0	26*	15	29*	21
Cc1sc2ncnc(N3CCC(C(=O)NNC(=O)c4ccccc4Cl)CC3)c2c1C	9	x	1	x	-15	9	x	x
CCOc1ccccc1-n1c(C)nc2cc(C(=O)O)ccc21	1	1	-6	0	28*	-6	-28	2
CCCc1nnc(NC(=O)CN2C(=O)c3ccccc3C2=O)s1	8	0	0	0	-6	-12	x	x
COc1ccccc1N1CCN(C2C(=O)Nc3ccccc3-n3nnnc32)CC1 (stereo not given)	20	x	x	x	x	-10	x	x
O=C(Nc1ccc(-n2nncc2-c2ccco2)cc1)c1cc2ccccc2oc1=O	x	0	0	1	-12	x	x	x
Cc1ccc(C(=O)NCc2ccc3c(c2)OCO3)o1	0	x	3	x	28*	-13	0	5
COc1ccccc1-c1ccc(SCc2cccc(F)c2)nn1	-2	-2	-1	0	29*	28	36*	56*
C#CCNC(=O)C1=C[C@H](c2csc3ccccc23)[C@@H](CCCO)[C@H](OCC)O1	5	2	6	1	-6	9	x	x
Cc1cc(C)nc(/N=C(\N)Nc2ccc(C(C)C)cc2)n1	24	12	1	5	3	10	x	x
